Results taken from ChEMBL document CHEMBL1153940, “Anthranilic acid based CCK1 receptor antagonists: blocking the receptor with the same 'words' of the endogenous ligand” (Bioorg Med Chem, 2009).

Columns and labels:
[1] = molecular target: T1, Cholecystokinin receptor type A (Rattus norvegicus, UniProt P30551); experiment: Displacement of [125I]BH-CCK8 from CCK1 receptor in Sprague-Dawley rat pancreatic acinar cells
T1 sequence (P30551 whole entry): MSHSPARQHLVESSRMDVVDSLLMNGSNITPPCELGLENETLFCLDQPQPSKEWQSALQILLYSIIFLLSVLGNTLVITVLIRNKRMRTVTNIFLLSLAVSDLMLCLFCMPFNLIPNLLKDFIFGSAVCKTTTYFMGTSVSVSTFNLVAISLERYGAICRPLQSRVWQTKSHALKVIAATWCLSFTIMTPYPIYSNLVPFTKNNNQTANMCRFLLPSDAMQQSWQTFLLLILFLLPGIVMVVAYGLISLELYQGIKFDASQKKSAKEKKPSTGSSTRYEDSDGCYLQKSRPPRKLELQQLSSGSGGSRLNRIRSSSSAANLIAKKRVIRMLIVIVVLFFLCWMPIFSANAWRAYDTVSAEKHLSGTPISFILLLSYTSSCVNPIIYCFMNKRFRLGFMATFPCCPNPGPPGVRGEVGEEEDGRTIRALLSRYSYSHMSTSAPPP
Outline: (§1)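 Pancreatic acini were obtained by enzymatic digestion from male Sprague Dawley rats fasted 18–24 h with water allowed. Cells were incubated with 25 pM (final) [125I]BH-CCK-8 and competitors at 37 °C for 30 min with shaking. The reaction was stopped with ice-cold Hepes-Ringer (1% BSA, soybean trypsin inhibitor, pH 7.4), then centrifuged 5 min at 12,500g, and pellet radioactivity was measured.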

[2] = tested on: Gastrin/cholecystokinin type B receptor (Cavia porcellus); experiment: Displacement of [125I]BH-CCK8 from CCK2 receptor in Hartley guinea pig cerebral cortex at 10 uM
[3] = molecular target: T2, Cholecystokinin receptor type A (Rattus norvegicus) (UniProt P30551); experiment: Displacement of [125I]BH-CCK8 from CCK1 receptor in Sprague-Dawley rat pancreatic acinar cells at 10 uM; outline: as §1
T2 sequence (whole entry): T1 sequence (P30551 whole entry)

[4] = molecular target: T2, Cholecystokinin receptor type A (Rattus norvegicus); experiment: Displacement of [125I]BH-CCK8 from CCK1 receptor in Sprague-Dawley rat pancreatic acinar cells at 3 uM; outline: as §1
[5] = molecular target: Gastrin/cholecystokinin type B receptor (Cavia porcellus, UniProt H0VZC5); experiment: Displacement of [125I]BH-CCK8 from CCK2 receptor in Hartley guinea pig cerebral cortex
Chain of Gastrin/cholecystokinin type B receptor (H0VZC5 1-426): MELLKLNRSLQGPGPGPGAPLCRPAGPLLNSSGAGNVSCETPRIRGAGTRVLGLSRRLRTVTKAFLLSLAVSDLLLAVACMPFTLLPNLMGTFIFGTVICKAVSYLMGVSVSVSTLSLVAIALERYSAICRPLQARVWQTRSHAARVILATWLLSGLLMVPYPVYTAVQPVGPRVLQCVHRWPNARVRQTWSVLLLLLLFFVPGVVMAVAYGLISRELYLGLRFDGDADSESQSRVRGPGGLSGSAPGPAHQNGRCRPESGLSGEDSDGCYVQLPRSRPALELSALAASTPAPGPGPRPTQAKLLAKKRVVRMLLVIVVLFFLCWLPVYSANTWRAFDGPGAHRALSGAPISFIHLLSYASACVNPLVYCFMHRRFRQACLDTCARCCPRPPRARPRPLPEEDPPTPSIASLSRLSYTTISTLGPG

[6] = molecular target: T3, Cholecystokinin receptor type A (Cavia porcellus) (UniProt Q63931); experiment: Antagonist activity against CCK1 receptor in Hartley guinea pig gallbladder assessed as inhibition of CCK-8- stimulated contraction at 1 uM; assay type: functional
T3 sequence (whole entry): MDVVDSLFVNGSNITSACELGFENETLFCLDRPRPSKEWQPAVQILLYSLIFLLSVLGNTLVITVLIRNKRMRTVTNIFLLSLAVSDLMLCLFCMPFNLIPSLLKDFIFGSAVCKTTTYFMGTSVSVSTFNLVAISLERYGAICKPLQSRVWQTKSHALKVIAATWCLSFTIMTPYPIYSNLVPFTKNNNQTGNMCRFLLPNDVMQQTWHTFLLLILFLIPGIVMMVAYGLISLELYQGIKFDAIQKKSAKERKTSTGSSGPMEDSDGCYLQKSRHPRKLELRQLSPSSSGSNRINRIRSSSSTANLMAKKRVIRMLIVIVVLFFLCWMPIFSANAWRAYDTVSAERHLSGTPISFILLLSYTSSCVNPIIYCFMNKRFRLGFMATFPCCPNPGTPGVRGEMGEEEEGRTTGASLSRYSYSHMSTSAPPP
Outline: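 Circular smooth-muscle strips (about 3 × 15 mm) hung in organ baths of Krebs–Henseleit at 32 °C, gassed 95% O2–5% CO2, and equilibrated 60 min with washes every 15 min. Antagonist or vehicle was applied 5 min before a submaximal (70–80%) CCK-8 concentration. Isometric contraction was recorded and activity expressed as percent inhibition of agonist contraction.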

[7] = tested on: Gastrin/cholecystokinin type B receptor (Cavia porcellus); experiment: Displacement of [125I]BH-CCK8 from CCK2 receptor in Hartley guinea pig cerebral cortex at 30 uM
[8] = tested on: Gastrin/cholecystokinin type B receptor (Cavia porcellus); experiment: Displacement of [125I]BH-CCK8 from CCK2 receptor in Hartley guinea pig cerebral cortex at 1 uM

| Structure (SMILES) | IC50 [1] [nM] | Activity [2] [%] | further results |
| --- | --- | --- | --- |
| NC(=O)C(Cc1ccccc1)NC(=O)c1ccccc1NC(=O)c1cc2ccccc2[nH]1 (racemic) | 8530 | < 20 | – |
| O=C(O)CCC(NC(=O)c1ccccc1NC(=O)c1cc2ccccc2[nH]1)C(=O)O (racemic) | – | < 20 | Activity [3]: < 20% |
| CC(C)C(NC(=O)c1ccccc1NC(=O)c1cc2ccccc2[nH]1)C(=O)O (racemic) | 288 | – | – |
| CSCCC(NC(=O)c1ccccc1NC(=O)c1cc2ccccc2n1C)C(=O)O (racemic) | 92 | < 20 | – |
| CC(NC(=O)c1ccccc1NC(=O)c1cc2ccccc2[nH]1)C(=O)O (racemic) | 3240 | < 20 | – |
| O=C(Nc1ccccc1C(=O)NC(Cc1ccccc1)C(=O)O)c1cc2ccccc2[nH]1 (stereo unspecified) | 197 | – | IC50 [5]: 16400 nM |
| CSCCC(NC(=O)c1ccccc1NC(=O)c1cc2ccccc2[nH]1)C(=O)O (stereo unspecified) | 52 | < 20 | inhibition [6]: 100% |
| CCOC(=O)C(Cc1ccccc1)NC(=O)c1ccccc1NC(=O)c1cc2ccccc2[nH]1 (racemic) | – | – | Activity [4]: 20%; Activity [7]: < 20% |
| O=C(O)CNC(=O)c1ccccc1NC(=O)c1cc2ccccc2[nH]1 | 5520 | – | – |
| O=C(O)CCCNC(=O)c1ccccc1NC(=O)c1cc2ccccc2[nH]1 | – | – | Activity [4]: < 20%; Activity [7]: < 20% |
| CC(C)CC(NC(=O)c1ccccc1NC(=O)c1cc2ccccc2[nH]1)C(=O)O (racemic) | 83 | – | inhibition [6]: 100% |
| O=C(O)CCNC(=O)c1ccccc1NC(=O)c1cc2ccccc2[nH]1 | – | – | Activity [4]: < 20%; Activity [7]: < 20% |
| CC(Cc1ccccc1)NC(=O)c1ccccc1NC(=O)c1cc2ccccc2[nH]1 (racemic) | 3150 | < 20 | – |
| O=C(O)CC(NC(=O)c1ccccc1NC(=O)c1cc2ccccc2[nH]1)C(=O)O (racemic) | – | – | Activity [3]: < 20%; Activity [8]: < 20% |
| O=C(O)CC(Cc1ccccc1)NC(=O)c1ccccc1NC(=O)c1cc2ccccc2[nH]1 (racemic) | – | – | Activity [3]: 25%; IC50 [5]: 16900 nM |
| CCCCCN(CCCCC)C(=O)C(Cc1ccccc1)NC(=O)c1ccccc1NC(=O)c1cc2ccccc2[nH]1 (stereo unspecified) | – | – | Activity [4]: < 20%; Activity [7]: < 20% |
| O=C(Nc1ccccc1C(=O)NC(CO)Cc1ccccc1)c1cc2ccccc2[nH]1 (racemic) | – | – | Activity [4]: 32% |

Continued, in another order:

| IC50 [1] [nM] | Activity [2] [%] | Structure (SMILES) | further results |
| --- | --- | --- | --- |
| 2070 | – | O=C(Nc1ccccc1C(=O)NC(Cc1ccc(O)cc1)C(=O)O)c1cc2ccccc2[nH]1 (racemic) | – |
| – | < 20 | O=C(Nc1ccccc1C(=O)NCCc1ccccc1)c1cc2ccccc2[nH]1 | Activity [4]: < 20% |
| 27 | – | CSCC[C@@H](NC(=O)c1ccccc1NC(=O)c1cc2ccccc2[nH]1)C(=O)O | IC50 [5]: 11400 nM |
| 2750 | – | CSCC[C@H](NC(=O)c1ccccc1NC(=O)c1cc2ccccc2[nH]1)C(=O)O | Activity [7]: 31% |
| 1160 | < 20 | O=C(Nc1ccccc1C(=O)NC(Cc1ccc(OCc2ccccc2)cc1)C(=O)O)c1cc2ccccc2[nH]1 (racemic) | – |
| 445 | – | O=C(Nc1ccccc1C(=O)NC(Cc1c[nH]c2ccccc12)C(=O)O)c1cc2ccccc2[nH]1 (racemic) | – |
| 46 | – | CC(C)C[C@@H](NC(=O)c1ccccc1NC(=O)c1cc2ccccc2[nH]1)C(=O)O | IC50 [5]: 14700 nM |
| – | < 20 | O=C(Nc1ccccc1C(=O)NCCc1c[nH]c2ccccc12)c1cc2ccccc2[nH]1 | Activity [4]: < 20% |
